Data reported in ChEMBL document CHEMBL4431316, “New 6-Aminoquinoxaline Derivatives with Neuroprotective Effect on Dopaminergic Neurons in Cellular and Animal Parkinson Disease Models” (J Med Chem, 2016).
Activity calls are given as the source filed them. The calls are words filed in the database; no cut-off is given here.

Columns and labels:
Rattus norvegicus [1] = species on record: Rattus norvegicus; experiment: (§1) Neuroprotective activity in Sprague-Dawley rat DA neuron death PD model assessed as survival of Th immunopositive cells at 50 uM after 10 days by immunofluorescence assay; assay type: functional
Method in brief: (§2)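 Midbrain cultures in which DA neurons die spontaneously and selectively through a mechanism involving immature astrocytes and calcium dyshomeostasis. Compounds were present for 10 days in vitro, screened at 50 µM (100 µM for one analog) and retested at 10 µM. dbcAMP 1 mM served as reference. Surviving TH+ neurons were counted and expressed as % of corresponding untreated control cultures.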

[2] = (§3) Neuroprotective activity in Sprague-Dawley rat DA neuron death PD model assessed as survival of Th immunopositive cells at 10 uM after 10 days by immunofluorescence assay relative to control; assay type: functional; details: 240 h, read-out: Survival; method in brief: as §2
Astrocyte [3] = experiment: Neuroprotective activity in Sprague-Dawley rat astrocytes assessed as effect on vimentin positive cell density and morphology at 10 uM by fluorescence microscopic method; assay type: functional, cell-based
Method in brief: (§4)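 Midbrain cultures labelled for vimentin, a glial marker. Density and morphology of glial cells scored semi-quantitatively by fluorescence microscopy. Compounds tested at 10 and 50 µM, one at 100 µM; dbcAMP as reference.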

Astrocyte [4] = experiment: Neuroprotective activity in Sprague-Dawley rat astrocytes assessed as effect on vimentin positive cell density and morphology at 50 uM by fluorescence microscopic method; assay type: functional, cell-based; method in brief: as §4
Rattus norvegicus [5] = species on record: Rattus norvegicus; experiment: as §3; assay type: functional; method in brief: as §2
Astrocyte [6] = experiment: Neuroprotective activity in Sprague-Dawley rat astrocytes assessed as [methyl-3H]thymidine incorporation at 10 to 50 uM after 8 days by liquid scintillation counting assay relative to control; assay type: functional
Method in brief: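 Glial proliferation in midbrain cultures measured as [methyl-3H]-thymidine incorporation at 8 DIV, with test compound 10-50 µM. DbcAMP 1 mM as positive control. Expressed as % of control.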

[7] = Neuroprotective activity in Sprague-Dawley rat DA neuron death PD model assessed as survival of Th immunopositive cells at 100 uM after 10 days by immunofluorescence assay relative to control; assay type: functional; details: 240 h, read-out: Survival; method in brief: as §2
Astrocyte [8] = experiment: Neuroprotective activity in Sprague-Dawley rat astrocytes assessed as effect on vimentin positive cell density and morphology at 100 uM by fluorescence microscopic method; assay type: functional, cell-based; method in brief: as §4
Rattus norvegicus [9] = species on record: Rattus norvegicus; experiment: Antioxidant activity in Sprague-Dawley rat DA neuron assessed as reduction in ferrous iron-mediated neuron death at 5 uM; assay type: functional
Method in brief: (§5)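 Midbrain cultures with DA cell death driven by a Fenton-type reaction, ferrous iron reacting with molecular oxygen in the medium (chronic oxidative stress). Test compound 1-10 µM; desferrioxamine 10 µM as positive control. Readout is DA neuron (TH+) survival. P < 0.05 vs control cultures.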

[10] = as §1; assay type: functional; details: 240 h, read-out: Survival; method in brief: as §2
Rattus norvegicus [11] = species on record: Rattus norvegicus; experiment: Antioxidant activity in Sprague-Dawley rat DA neuron assessed as reduction in ferrous iron-mediated neuron death at 10 uM; assay type: functional; method in brief: as §5
[12] = Neuroprotective activity in Sprague-Dawley rat DA neuron death PD model assessed as survival of Th immunopositive cells at 1 mM after 10 days by immunofluorescence assay relative to control; assay type: functional; details: 240 h, read-out: Survival; method in brief: as §2
Astrocyte [13] = experiment: Neuroprotective activity in Sprague-Dawley rat astrocytes assessed as effect on vimentin positive cell density and morphology at 1 mM by fluorescence microscopic method; assay type: functional, cell-based; method in brief: as §4
Rattus norvegicus [14] = species on record: Rattus norvegicus; experiment: Neuroprotective activity in Sprague-Dawley rat DA neuron death PD model assessed as increase in [2,5,6-3H]DA uptake at 1 mM after 10 days by liquid scintillation counting spectrometric analysis; assay type: functional
Method in brief: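 Midbrain cultures in which DA neurons die spontaneously and selectively. Treated with test compound (10-50 µM) or dbcAMP (1 mM, reference) up to 10 DIV. Tritium-labeled DA uptake quantified as a marker of DA cell function and differentiation. Uptake rate per TH+ neuron also derived. *P < 0.05 vs control.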

Structure (SMILES) | Activity (Rattus norvegicus [1]) | further results
COc1ccc(-c2nc3cc(N)ccc3nc2C)cc1OC | inactive | –
Nc1ccc2ncc(-c3ccc(F)cc3)nc2c1 | Active | viability at 10 µM [2]: 144%; Activity (Astrocyte [3]): inactive; Activity (Astrocyte [4]): inactive
Cc1nc2ccc(N)cc2nc1-c1ccc(Cl)c(Cl)c1 | Active | –
COc1cc(-c2cnc3ccc(N)cc3n2)cc(OC)c1OC | Active | Activity (Rattus norvegicus [5]): inactive
Cc1nc2ccc(N)cc2nc1-c1ccc(F)cc1 | Active | –
Nc1ccc2ncc(Cl)nc2c1 | Active | –
C#CCNc1ccc2nc(C)c(-c3ccccc3)nc2c1 | Active | –
C#CCNc1ccc2nc(C)c(-c3ccc(C)cc3)nc2c1 | inactive | Activity (Astrocyte [6]): inactive
C#CCNc1ccc2nc(C)c(-c3cc(OC)c(OC)c(OC)c3)nc2c1 | – | Activity (Astrocyte [6]): inactive
C#Cc1cnc2ccc(N)cc2n1 | inactive | –
Nc1ccc2ncc(-c3cnc4ccccc4c3)nc2c1 | Active | –
Cc1nc2ccc(N)cc2nc1-c1ccc(Cl)cc1 | inactive | –
Nc1ccc2ncc(-c3cccc4ccccc34)nc2c1 | Active | –
Cc1nc2ccc(N)c(Br)c2nc1-c1ccccc1 | Active | Activity (Rattus norvegicus [5]): inactive
Cc1ccc(-c2nc3cc(N)ccc3nc2C)cc1 | inactive | –
C#CCNc1ccc2ncc(-c3ccc(F)cc3)nc2c1 | Active | Activity (Astrocyte [3]): inactive; Activity (Astrocyte [4]): Active
C#CCNc1ccc2nc(C)c(-c3ccc(OC)cc3)nc2c1 | – | Activity (Astrocyte [6]): inactive
COc1ccc(-c2nc3cc(N)ccc3nc2-c2ccccc2)cc1 | inactive | –
Nc1ccc2ncc(-c3cccnc3)nc2c1 | Active | –
Cc1nc2ccc(N)cc2nc1-c1ccccc1 | – | viability at 100 µM [7]: 199%; Activity (Astrocyte [3]): inactive; Activity (Astrocyte [8]): Active; Activity (Rattus norvegicus [9]): Active

Structure (SMILES) | Activity (Rattus norvegicus [1]) | further results
C#CCNc1ccc2nc(C)c(-c3ccc(Cl)c(Cl)c3)nc2c1 | inactive | Activity (Astrocyte [6]): inactive
COc1ccc(-c2nc3cc(N)ccc3nc2C)cc1 | inactive | –
Nc1ccc2nc(-c3ccccc3)cnc2c1 | – | viability at 50 µM [10]: 187%; viability at 10 µM [2]: 134%; Activity (Astrocyte [3]): inactive; Activity (Astrocyte [4]): inactive
C#CCNc1ccc2nc(C)c(-c3ccccc3)nc2c1Br | Active | –
COc1ccc(C#Cc2cnc3ccc(N)cc3n2)cc1 | inactive | –
C#CCNc1ccc2nc(C)c(-c3ccc(Cl)cc3)nc2c1 | inactive | Activity (Astrocyte [6]): inactive
Cc1nc2ccc(N)cc2nc1-c1ccc2ccccc2c1 | inactive | –
CC(=O)N(O)CCCCCNC(=O)CCC(=O)N(O)CCCCCNC(=O)CCC(=O)N(O)CCCCCN | – | Activity (Rattus norvegicus [11]): Active
Nc1ccc2ncc(-c3ccc4ccccc4c3)nc2c1 | Active | –
C#CCNc1ccc2ncc(-c3ccccc3)nc2c1 | Active | viability at 10 µM [2]: 212%; Activity (Astrocyte [3]): inactive; Activity (Astrocyte [4]): Active
C#CCNc1ccc2nc(C)c(-c3ccc(F)cc3)nc2c1 | Active | –
Cc1nc2cc(Br)c(N)c(Cl)c2nc1-c1ccccc1 | inactive | –
C#CCNc1ccc2nc(C)c(-c3ccc4ccccc4c3)nc2c1 | inactive | Activity (Astrocyte [6]): inactive
CCCC(=O)Nc1ncnc2c1ncn2[C@@H]1O[C@@H]2COP(=O)(O)O[C@H]2[C@H]1OC(=O)CCC [BUCLADESINE] | – | viability at 1000 µM [12]: 225%; Activity (Astrocyte [13]): Active; Activity (Rattus norvegicus [14]): Active
Cc1nc2ccc(N)cc2nc1-c1ccc(-c2ccccc2)cc1 | inactive | –
Nc1ccc2ncc(-c3cccc(O)c3)nc2c1 | Active | Activity (Rattus norvegicus [5]): inactive
Cc1nc2ccc(N)cc2nc1C | inactive | –
Cc1nc2ccc(N)c(Cl)c2nc1-c1ccccc1 | Active | –
C#CC(C)(C)Nc1ccc2nc(C)c(-c3ccccc3)nc2c1 | inactive | Activity (Astrocyte [6]): inactive
